Results on 24 compounds are retold here after ChEMBL document CHEMBL1135649, “CycloSal-BVDUMP pronucleotides: how to convert an antiviral-inactive nucleoside analogue into a bioactive compound against EBV” (J Med Chem, 2002).

The nature of data set [1]: Selectivity index as the ratio of CC50 value to that of EC50 value. The data set is classed as functional. The gist of the method: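 Selectivity index is CC50 (μM)/EC50 (μM). CC50 is for P3HR-1 growth over 7 days, read by cell count. EC50 is for EBV DNA synthesis in TPA-induced P3HR-1 cells over 7 days, read by slot blot.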
For data set [2], the system named is P3HR-1. Briefly: Cytotoxic concentration for inhibition of human lymphoblastoid P3HR-1 cell growth. Type of data set: functional. The essentials: (§1)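 P3HR-1 cells seeded at 2 × 10⁵ cells/mL and grown 7 days with compound at a range of concentrations. Cells counted on a particle counter. CC50 calculated as 50% inhibition of cell growth.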
Data set [3] can be described thus: Partition coefficient (logP). Type of data set: physicochemical. The note with it: octanol/water. The gist of the method:
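Compound dissolved in 0.3 mL 1-octanol and shaken with 0.3 mL water by vortexing for 10 min. Phases separated by centrifugation. Each phase analysed by RP-18 HPLC with UV detection at 250 nm. P taken from the ratio of aqueous and organic peak areas.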

Another data set relates to Nucleic Acid. Briefly: Effective concentration for the inhibition of Epstein-Barr virus EBV-DNA synthesis in human lymphoblastoid P3HR-1 cells. The data set is classed as functional, cell-based. The note with it: human gammaherpesvirus 4, P3HR-1. The essentials:
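P3HR-1 (EBV producer) cells in RPMI-1640 with 10% heat-inactivated FCS at 36.5 °C, seeded at 10⁶ cells/mL. TPA 20 ng/mL added to induce virus production. Compound given at a range of concentrations for 7 days. DNA extracted and 10 μg used for slot blot hybridization with a digoxigenin-labeled EBV BamHI-W probe, chemiluminescence and densitometry. EC50 obtained by regression against untreated cells.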

In data set [4] the test system is P3HR-1. Briefly: Cytotoxic concentration for the inhibition of P3HR-1 cell growth. The note with it: Homo sapiens. The data set is classed as functional. The essentials:
as §1

Data set [5] is described as follows: Selectivity as the ratio of CC50 value to that of EC50 value. The data set is classed as functional. The essentials: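 Ratio CC50/EC50, both in P3HR-1 cells over 7 days at varied concentrations. EC50: cells seeded at 10⁶ cells/mL, induced with TPA 20 ng/mL; EBV DNA in 10 μg total DNA by slot blot with digoxigenin-labeled BamHI-W probe, chemiluminescence and densitometry; regression against untreated cells. CC50: growth from 2 × 10⁵ cells/mL, cells counted with a particle counter.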

The CC50 is the concentration giving 50% cytotoxicity. A word on the logP: it is the decadic logarithm of the partition coefficient of the neutral form, usually between octanol and water. One may read the EC50 as the concentration that produces a half-maximal response. High values mean lower potency in that assay, low ones higher potency in that assay. `O=c1[nH]c(=O)n([C@H]2C[C@H](O)[C@@H](COP3(=O)OCc4ccccc4O3)O2)cc1/C=C/Br` (stereo partly specified): in data set [1], the SI was determined as 7.5. In the data set with P3HR-1 [2], this compound registered a CC50 of 92 µM. Besides, the logP in data set [3] turned out to be 1.5. The EC50 in the data set with Nucleic Acid is 12.3 µM.

For the compound `Cc1cccc2c1OP(=O)(OC[C@H]1O[C@@H](n3cc(/C=C/Br)c(=O)[nH]c3=O)C[C@@H]1OC(=O)[C@@H](N)C(C)C)OC2` (stereo partly specified), in data set [1], the SI is 0.6. Further, it took 47 µM to reach half-maximal cytotoxicity in the data set with P3HR-1 [2] (CC50). In data set [3], this compound gave a logP of -0.1. The same compound had a half-maximal effective concentration (EC50) with Nucleic Acid of 81.8 µM.

As to `Cc1cccc2c1OP(=O)(OC[C@H]1O[C@@H](n3cc(/C=C/Br)c(=O)[nH]c3=O)C[C@@H]1O)OC2` (stereo partly specified), the SI in data set [1] turned out to be 30. For the same compound, in the data set on P3HR-1 [2], the midpoint of cytotoxicity, the CC50, lay at 122 µM. Moreover, the logP in data set [3] came to 1.9. In the data set with Nucleic Acid, this compound displayed a concentration for a half-maximal effect (EC50) of 4.11 µM.

`O=c1[nH]c(=O)n([C@H]2C[C@H](O)[C@@H](COP3(=O)OCc4cc(Cl)ccc4O3)O2)cc1/C=C/Br` (stereo partly specified): in data set [1], the SI stood at 3.1. The compound further displayed a CC50 with P3HR-1 [2] of 80 µM. The compound further gave a lipophilicity (logP) in data set [3] of 1.8. Besides, the EC50 with Nucleic Acid is 25.8 µM.

In the case of `Cc1cccc2c1OP(=O)(OC[C@H]1O[C@@H](n3cc(/C=C/Br)c(=O)[nH]c3=O)C[C@@H]1OC(=O)[C@H]1CCCN1)OC2` (stereo partly specified), in the data set on P3HR-1 [2], the CC50 was found to be 38 µM. The compound further had a logP in data set [3] of -0.4. For the same compound, the EC50 in the data set with Nucleic Acid was at least 138 µM.

For the compound `Cc1cccc2c1OP(=O)(OC[C@H]1O[C@@H](n3cc(/C=C/Br)c(=O)[nH]c3=O)C[C@@H]1OC(=O)CN)OC2` (stereo partly specified), the SI in data set [1] amounted to 2.1. Also, the 50% cytotoxic concentration (CC50) with P3HR-1 [2] came to 93 µM. The same compound had a logP in data set [3] of -0.8. Moreover, the midpoint of the response in the data set with Nucleic Acid, the EC50, lay at 43.5 µM.

Turning to `Cc1cccc2c1OP(=O)(OC[C@H]1O[C@@H](n3cc(/C=C/Br)c(=O)[nH]c3=O)C[C@@H]1OC(=O)[C@H](N)C(C)C)OC2` (stereo partly specified), the 50% cytotoxic concentration (CC50) in the data set with P3HR-1 [2] worked out at 80 µM. Besides, in data set [3], the logP was -0.1. This compound registered an EC50 with Nucleic Acid above 137 µM.

`CCC(C)[C@@H](N)C(=O)O[C@H]1C[C@H](n2cc(/C=C/Br)c(=O)[nH]c2=O)O[C@@H]1COP1(=O)OCc2cccc(C)c2O1` (stereo partly specified) showed a CC50 with P3HR-1 [2] of 37 µM. Besides, in data set [3], the lipophilicity (logP) was -0.02. Further, the EC50 with Nucleic Acid is above 135 µM.

As for `Cc1cccc2c1OP(=O)(OC[C@H]1O[C@@H](n3cc(/C=C/Br)c(=O)[nH]c3=O)C[C@@H]1OC(=O)[C@H](N)Cc1ccccc1)OC2` (stereo partly specified), the SI in data set [1] is 1.4. Moreover, in the data set with P3HR-1 [2], the CC50 was determined as 66 µM. In data set [3], this compound registered a logP of 0.5. Further, it took 46.5 µM to reach a half-maximal effect in the data set on Nucleic Acid (EC50).

`CC(=O)CCC(=O)O[C@H]1C[C@H](n2cc(/C=C/Br)c(=O)[nH]c2=O)O[C@@H]1COP1(=O)OCc2cccc(C)c2O1` (stereo partly specified) showed a CC50 with P3HR-1 [2] of 152 µM. The same compound came in with a log partition coefficient (logP) in data set [3] of 2.3. Further, in the data set on Nucleic Acid, the EC50 was above 163 µM.

Compound `CCC(C)[C@H](N)C(=O)O[C@H]1C[C@H](n2cc(/C=C/Br)c(=O)[nH]c2=O)O[C@@H]1COP1(=O)OCc2cccc(C)c2O1` (stereo partly specified) came in with a CC50 with P3HR-1 [2] of 78 µM. Moreover, the logP in data set [3] is -0.02. For the same compound, in the data set with Nucleic Acid, the EC50 is above 135 µM.

In turn, `Cc1cccc2c1OP(=O)(OC[C@H]1O[C@@H](n3cc(/C=C/Br)c(=O)[nH]c3=O)C[C@@H]1OC(=O)[C@@H](N)Cc1ccccc1)OC2` (stereo partly specified) registered a CC50 with P3HR-1 [2] of 35 µM. In data set [3], this compound returned a logP of 0.5. The same compound came in with an EC50 in the data set with Nucleic Acid of at least 129 µM.

The compound `Cc1cccc2c1OP(=O)(OC[C@H]1O[C@@H](n3cc(/C=C/Br)c(=O)[nH]c3=O)C[C@@H]1OC(=O)[C@@H]1CCCN1)OC2` (stereo partly specified) showed a 50% cytotoxic concentration (CC50) with P3HR-1 [2] of 36 µM. The compound further had a logP in data set [3] of -0.4. The same compound yielded an EC50 with Nucleic Acid of at least 138 µM.

For the compound `O=c1[nH]c(=O)n([C@H]2C[C@H](O)[C@@H](CO)O2)cc1/C=C/Br` [BRIVUDINE], the midpoint of cytotoxicity with P3HR-1 [4], the CC50, lay at 225 µM. The compound also came in with a lipophilicity (logP) in data set [3] of 0.33. For the same compound, in the data set on Nucleic Acid, the EC50 is above 300 µM.

`CCCCCCC(=O)O[C@H]1C[C@H](n2cc(/C=C/Br)c(=O)[nH]c2=O)O[C@@H]1COP1(=O)OCc2cccc(C)c2O1` (stereo partly specified): the CC50 in the data set with P3HR-1 [4] is above 326 µM. In data set [3], this compound gave a logP of 2.6. Also, the 50% effective concentration (EC50) with Nucleic Acid was above 163 µM.

`Cc1cc(C)c2c(c1)COP(=O)(OC[C@H]1O[C@@H](n3cc(/C=C/Br)c(=O)[nH]c3=O)C[C@@H]1O)O2` (stereo partly specified): in data set [1], the SI amounted to 9.9. The same compound showed a CC50 with P3HR-1 [2] of 143 µM. Besides, the lipophilicity (logP) in data set [3] turned out to be 2.2. Moreover, it took 14.4 µM to reach a half-maximal effect with Nucleic Acid (EC50).

As for `CCCCCCCCCCC(=O)O[C@H]1C[C@H](n2cc(/C=C/Br)c(=O)[nH]c2=O)O[C@@H]1COP1(=O)OCc2cccc(C)c2O1` (stereo partly specified), the CC50 with P3HR-1 [4] is above 299 µM. The compound further registered a logP in data set [3] of 2.8. Further, the EC50 with Nucleic Acid was above 149 µM.

As to `Cc1cccc2c1OP(=O)(OC[C@H]1O[C@@H](n3cc(/C=C/Br)c(=O)[nH]c3=O)C[C@@H]1OC(=O)[C@@H](N)CC(C)C)OC2` (stereo partly specified), in data set [1], the SI came out at 2. Further, the CC50 in the data set with P3HR-1 [2] worked out at 45 µM. In data set [3], the logP came out at 0.4. This compound also registered an EC50 with Nucleic Acid of 23 µM.

In the case of `CC(C)(C)c1cccc2c1OP(=O)(OC[C@H]1O[C@@H](n3cc(/C=C/Br)c(=O)[nH]c3=O)C[C@@H]1O)OC2` (stereo partly specified), in data set [1], the SI stood at 2.5. The compound also had a CC50 in the data set on P3HR-1 [2] of 80 µM. The logP in data set [3] was determined as 2.9. In the data set with Nucleic Acid, this compound yielded an EC50 of 32.5 µM.

As for `Cc1cccc2c1OP(=O)(OC[C@H]1O[C@@H](n3cc(/C=C/Br)c(=O)[nH]c3=O)C[C@@H]1OC(=O)CC(C)C)OC2` (stereo partly specified), the 50% cytotoxic concentration (CC50) in the data set on P3HR-1 [2] came out at 104 µM. This compound had a logP in data set [3] of 2.4. In the data set with Nucleic Acid, this compound registered an EC50 above 171 µM.

As to `COc1ccc2c(c1)COP(=O)(OC[C@H]1O[C@@H](n3cc(/C=C/Br)c(=O)[nH]c3=O)C[C@@H]1O)O2` (stereo partly specified), the SI in data set [1] was 41. For the same compound, the CC50 in the data set on P3HR-1 [2] was 137 µM. The logP in data set [3] was 1.6. In the data set on Nucleic Acid, this compound displayed a 50% effective concentration (EC50) of 3.35 µM.

On to `Cc1cccc2c1OP(=O)(OC[C@H]1O[C@@H](n3cc(/C=C/Br)c(=O)[nH]c3=O)C[C@@H]1OC(=O)[C@H](N)CC(C)C)OC2` (stereo partly specified), for which half-maximal cytotoxicity in the data set with P3HR-1 [2] (CC50) was put at 65 µM. The compound further yielded a logP in data set [3] of 0.4. In addition, the concentration for a half-maximal effect (EC50) in the data set with Nucleic Acid was above 135 µM.

In the data set with P3HR-1 [2], `CC(=O)O[C@H]1C[C@H](n2cc(/C=C/Br)c(=O)[nH]c2=O)O[C@@H]1COP1(=O)OCc2cccc(C)c2O1` (stereo partly specified) showed a CC50 of 109 µM. In data set [3], this compound yielded a lipophilicity (logP) of 2.2.

`Nc1nc2c(ncn2COCCO)c(=O)[nH]1` [ACYCLOVIR]: the midpoint of cytotoxicity in the data set with P3HR-1 [4], the CC50, lay at 392 µM. Moreover, the Selectivity in data set [5] stood at 58. In the data set with Nucleic Acid, this compound gave an EC50 of 6.75 µM.
